Data set [1] deals with P. aeruginosa PAO1. The conditions noted are these: LL-37; ref [36]; cited from earlier work.
In data set [2] the test system is E. coli ATCC25922. The conditions noted are these: LL-37; ref [36]; cited from earlier work.
Data set [3] deals with human red blood cells. The conditions noted are these: LL-37; ref [36]; cited from earlier work.
For data set [4], the system named is S. aureus USA300 LAC. The conditions noted are these: for Minimal inhibitory concentration (MIC): USA300, pH 7.4; for MIC SA: USA300.
Data set [5] has as its system Klebsiella pneumonia ATCC 13883. The conditions noted are these: LL-37; ref [36]; cited from earlier work.
The test system of data set [6] is P. aeruginosa PAO1. It counts as cell-based, Pseudomonas aeruginosa.
For a further data set, the system named is HaCaT cells. It counts as cell-based, human.
Data set [7] concerns Klebsiella pneumonia ATCC 13883. It counts as cell-based, Klebsiella pneumoniae.
The subject of data set [8] is E. coli ATCC25922.
Data set [9] concerns human red blood cells. The class given is cell-based. As to conditions: red cells of human, 1 h.
The target of a further data set is S. aureus V8 protease (Staphylococcus aureus, UniProt P0C1U8). It counts as in vitro ADME. The conditions noted are these: 10 mM PBS pH 7.4, 37 °C, 3 h and 1 day, SDS-PAGE, Coomassie.
Sequence of S. aureus V8 protease (P0C1U8 69-336): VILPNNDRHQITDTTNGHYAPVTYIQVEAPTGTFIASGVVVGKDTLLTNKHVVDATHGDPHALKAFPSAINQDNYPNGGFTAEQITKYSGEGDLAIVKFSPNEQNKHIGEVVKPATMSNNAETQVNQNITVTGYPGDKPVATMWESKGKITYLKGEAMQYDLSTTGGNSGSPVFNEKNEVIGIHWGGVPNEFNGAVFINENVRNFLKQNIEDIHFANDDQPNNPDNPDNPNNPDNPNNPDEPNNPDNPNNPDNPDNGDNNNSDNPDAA
For data set [10], the system named is S. aureus USA300 LAC. The data set is described as follows: Bacterial membrane permeation. It counts as cell-based, Staphylococcus aureus. The conditions noted are these: 12.5 μM, 37 °C, fluorescence read every 5 min. In a few lines: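 Exponential-phase S. aureus USA300 at final OD600 ~0.1 in TSB or PBS, with propidium iodide (20 μM as added) and serially diluted peptide (12.5 μM in figure). Daptomycin and rifamycin serve as controls. Incubated at 37 °C with 100 rpm shaking in a plate reader. Fluorescence (ex 584/em 620 nm) read every 5 min for 24 cycles; average values plotted.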

The subject of data set [11] is MCP-1, IL-17A, IL-10, TNF-α. Nature of the data set: Cytokine levels in tissues surrounding catheters. It counts as in vivo, mouse. The conditions noted are these: tissue surrounding catheter, day 3 after peptide treatment. In a few lines:
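Catheter biofilm mouse model under ketamine/xylazine (100/10 mg/kg) anesthesia. Peptide 15 mg/kg injected at five sites in and around the catheter 2 h post infection. Untreated infected and uninfected-catheter groups included. Day 3: CO₂ euthanasia, peri-catheter tissue harvested and homogenized, stored at −80 °C. Cytokines quantified by individual mouse cytokine ELISA kits in duplicate with standards.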

Another data set relates to C57BL/6 mice. The data set is described as follows: In vivo toxicity. More on the design: species or system mouse.
Data set [12] has as its system S. aureus USA300 LAC. Nature of the data set: Systemic efficacy in neutropenic murine infection model. The class given is in vivo, mouse. The conditions noted are these: neutropenic mice, single dose 5 mg/kg i.p., n = 8, vs untreated. The essentials:
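Female C57BL/6 mice, 6 weeks old, made neutropenic with cyclophosphamide (day 1 150 mg/kg, day 4 100 mg/kg). Day 5: i.p. infection with ~2×10⁶ CFU S. aureus USA300. Single i.p. peptide dose 2 h later. Spleen, liver, lung and kidney weighed, homogenized in PBS, diluted, plated on blood agar (37 °C, overnight). CFU per tissue; Mann-Whitney test.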

The target in another data set is fungal proteinase K (Parengyodontium album, UniProt P06873). The data set is described as follows: Protease stability by SDS-PAGE, proteinase K. The class given is in vitro ADME. As to conditions: 10 mM PBS pH 7.4, 37 °C, 1 day, Coomassie.
Sequence of fungal proteinase K (P06873 106-384): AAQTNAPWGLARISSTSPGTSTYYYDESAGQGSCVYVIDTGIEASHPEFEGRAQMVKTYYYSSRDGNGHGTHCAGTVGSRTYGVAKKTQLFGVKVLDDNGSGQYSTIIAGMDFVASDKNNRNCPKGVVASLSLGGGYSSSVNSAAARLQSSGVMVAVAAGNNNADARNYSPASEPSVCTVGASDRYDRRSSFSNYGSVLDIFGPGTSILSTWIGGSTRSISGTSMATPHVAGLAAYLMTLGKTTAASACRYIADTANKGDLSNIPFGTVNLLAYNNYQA
Data set [13] relates to S. aureus USA300 LAC. Nature of the data set: Resistance development, multiple passage experiment. The class given is cell-based, Staphylococcus aureus. As to conditions: 14 days/passages at sub-MIC; average of three independent experiments.

Results on seven molecules are retold here after publication PMC9082781 (ACS infectious diseases, 2021).

In brackets after ≈: the same amount, converted by molar mass. Where two headings read alike, the source gives them in different places. Non-standard residues stand in square brackets, D forms with d. Residues, ends and D or L forms follow the SMILES beside them. *: point of attachment. Decanoyl = CCCCCCCCCC(=O)*; Octanoyl = CCCCCCCC(=O)*

Broadly, the HC50 is the concentration giving 50% haemolysis.

As for `CC[C@H](C)[C@H](NC(=O)[C@H](CCCCN)NC(=O)[C@H](CCC(=O)O)NC(=O)[C@H](CCCCN)NC(=O)[C@H](CO)NC(=O)[C@H](CCCCN)NC(=O)[C@H](CCCNC(=N)N)NC(=O)[C@H](Cc1ccccc1)NC(=O)[C@H](Cc1ccccc1)NC(=O)[C@H](CC(=O)O)NC(=O)CNC(=O)[C@H](CC(C)C)NC(=O)[C@@H](N)CC(C)C)C(=O)NCC(=O)N[C@@H](CCCCN)C(=O)N[C@@H](CCC(=O)O)C(=O)N[C@@H](Cc1ccccc1)C(=O)N[C@@H](CCCCN)C(=O)N[C@@H](CCCNC(=N)N)C(=O)N[C@H](C(=O)N[C@H](C(=O)N[C@@H](CCC(N)=O)C(=O)N[C@@H](CCCNC(=N)N)C(=O)N[C@H](C(=O)N[C@@H](CCCCN)C(=O)N[C@@H](CC(=O)O)C(=O)N[C@@H](Cc1ccccc1)C(=O)N[C@@H](CC(C)C)C(=O)N[C@@H](CCCNC(=N)N)C(=O)N[C@@H](CC(N)=O)C(=O)N[C@@H](CC(C)C)C(=O)N[C@H](C(=O)N1CCC[C@H]1C(=O)N[C@@H](CCCNC(=N)N)C(=O)N[C@H](C(=O)N[C@@H](CCC(=O)O)C(=O)N[C@@H](CO)C(=O)O)[C@@H](C)O)C(C)C)[C@@H](C)CC)C(C)C)[C@@H](C)CC` [LL-37], in the data set on P. aeruginosa PAO1 [1], the “MIC PA” value is over 50 µM. Besides, the “MIC EC” value with E. coli ATCC25922 [2] is 3.1 to 6.2 µM. Further, the concentration for 50% haemolysis (HC50) with human red blood cells [3] was 170 µM. Besides, the “Minimal inhibitory concentration against S. aureus” value with S. aureus USA300 LAC [4] (10% TSB) is 50 µM (≈ 225 µg/mL); in the data set with S. aureus USA300 LAC [4] (50% TSB), over 50 µM; with S. aureus USA300 LAC [4] (100% MHB), over 50 µM; in the data set on S. aureus USA300 LAC [4] (100% TSB), over 50 µM. Also, the “MIC KP” value in data set [5] is 6.2 µM (≈ 27.9 µg/mL).
For the molecule `CCCCCCCC(=O)N[C@@H](CCCCN)C(=O)N[C@@H](CCCNC(=N)N)C(=O)N[C@H](C(=O)N[C@@H](Cc1c[nH]c2ccccc12)C(=O)N[C@@H](CCC(N)=O)C(=O)N[C@@H](CCCNC(=N)N)C(=O)N[C@H](C(=O)N[C@@H](CCCCN)C(=O)N[C@@H](CC(=O)O)C(=O)N[C@@H](Cc1ccccc1)C(N)=O)[C@@H](C)CC)[C@@H](C)CC` [Peptide C8-KR10] (Octanoyl-KRIWQRIKDF-NH2), in the data set with P. aeruginosa PAO1 [6], the “MIC PA” value worked out at 6.2 µM (≈ 9.39 µg/mL). In addition, in the data set on HaCaT cells, the “relative toxicity to HaCaT cells” value is “slightly less toxic than C8-KR10d”. In addition, the “Minimal inhibitory concentration (MIC)” value in the data set with S. aureus USA300 LAC [4] stood at 6.2 µM (≈ 9.39 µg/mL). Besides, in data set [7], the “MIC KP” value is 25 µM (≈ 37.9 µg/mL). For the same molecule, the “MIC EC” value in the data set on E. coli ATCC25922 [8] worked out at 6.2 µM (≈ 9.39 µg/mL).
For the molecule `CCCCCCCC(=O)N[C@H](CCCCN)C(=O)N[C@H](CCCNC(=N)N)C(=O)N[C@@H](C(=O)N[C@H](Cc1c[nH]c2ccccc12)C(=O)N[C@H](CCC(N)=O)C(=O)N[C@H](CCCNC(=N)N)C(=O)N[C@@H](C(=O)N[C@H](CCCCN)C(=O)N[C@H](CC(=O)O)C(=O)N[C@H](Cc1ccccc1)C(N)=O)[C@H](C)CC)[C@H](C)CC` [Peptide C8-KR10d] (Octanoyl-[dK][dR][dI][dW][dQ][dR][dI][dK][dD][dF]-NH2; C-terminus assumed), the “MIC PA” value in the data set with P. aeruginosa PAO1 [6] worked out at 12.5 µM (≈ 18.9 µg/mL). For the same molecule, in the data set on S. aureus USA300 LAC [4], the “MIC SA” value turned out to be 3.1 µM (≈ 4.7 µg/mL) and the “Minimal inhibitory concentration (MIC)” value stood at 3.1 µM (≈ 4.7 µg/mL). The “MIC KP” value in data set [7] stood at 12.5 µM (≈ 18.9 µg/mL). Moreover, the “MIC EC” value in the data set on E. coli ATCC25922 [8] came out at 6.2 µM (≈ 9.39 µg/mL).
In the case of `CCCCCCCCCC(=O)N[C@@H](CCCCN)C(=O)N[C@@H](CCCNC(=N)N)C(=O)N[C@H](C(=O)N[C@@H](Cc1c[nH]c2ccccc12)C(=O)N[C@@H](CCC(N)=O)C(=O)N[C@@H](CCCNC(=N)N)C(=O)N[C@H](C(=O)N[C@@H](CCCCN)C(N)=O)[C@@H](C)CC)[C@@H](C)CC` [Peptide C10-KR8] (Decanoyl-KRIWQRIK-NH2), the HC50 with human red blood cells [9] was determined as 300 µM. Further, the “stability to S. aureus V8 protease” value at S. aureus V8 protease was “except for S. aureus V8 protease”. Moreover, in the data set on S. aureus USA300 LAC [4], the “MIC SA” value is 1.5 to 3.1 µM and the “Minimal inhibitory concentration (MIC)” value was 3.1 µM (≈ 3.97 µg/mL). Moreover, in data set [7], the “MIC KP” value was 50 µM (≈ 64 µg/mL). Besides, the “MIC EC” value against E. coli ATCC25922 [8] is 12.5 µM (≈ 16 µg/mL).
With `CCCCCCCCCC(=O)N[C@H](CCCCN)C(=O)N[C@H](CCCNC(=N)N)C(=O)N[C@@H](C(=O)N[C@H](Cc1c[nH]c2ccccc12)C(=O)N[C@H](CCC(N)=O)C(=O)N[C@H](CCCNC(=N)N)C(=O)N[C@@H](C(=O)N[C@H](CCCCN)C(N)=O)[C@H](C)CC)[C@H](C)CC` [Peptide C10-KR8d] (Decanoyl-[dK][dR][dI][dW][dQ][dR][dI][dK]-NH2), the “MIC PA” value against P. aeruginosa PAO1 [6] was found to be 6.2 µM (≈ 7.94 µg/mL). The “membrane permeation (propidium iodide fluorescence)” value with S. aureus USA300 LAC [10] is “able to permeate the membranes”. In [11], the IL-10 level result is “decrease”, the IL-17A level result is “up-regulation”, the MCP-1/CCL2 level result is on record as “up-regulation” and the TNFα level entry was “decrease”. This molecule also registered an HC50 in the data set with human red blood cells [9] of 300 µM. For the same molecule, the “stability to S. aureus V8 protease” value at S. aureus V8 protease is on record as “resistant”. Also, in the data set on C57BL/6 mice (10 mg/kg i.p., female C57BL/6 mice n=3, 5 days observation), the survival entry is “all mice survived”. Also, in the data set on C57BL/6 mice (20 mg/kg i.p., female C57BL/6 mice n=3, 5 days observation), the survival entry is “all mice survived”. Further, the survival entry with C57BL/6 mice (40 mg/kg i.p., female C57BL/6 mice n=3, died in a day) was “all mice died”. In addition, the “maximal tolerated dose (MTD)” value in the data set on C57BL/6 mice (i.p., C57BL/6 mice, 20 mg/kg or more but less than 40 mg/kg) is at least 20 mg/kg. Besides, in the data set with HaCaT cells, the “relative toxicity to HaCaT cells” value is recorded as “slightly more toxic than C10-KR8”. In the data set on S. aureus USA300 LAC [4], the “Minimal inhibitory concentration (MIC)” value is 3.1 µM (≈ 3.97 µg/mL). Moreover, in the data set on S. aureus USA300 LAC [12], the “CFU decrease in kidney” value is “not in spleen and kidney”; the “CFU decrease in spleen” value is “not in spleen and kidney”. Further, at fungal proteinase K, the “stability to fungal proteinase K” value is listed as “resistant”. The “MIC KP” value in [7] stood at 25 µM (≈ 32 µg/mL). Further, in the data set with S. aureus USA300 LAC [13], the “MIC increase during serial passages” value was “no changes”.
Take `CCOc1ccc2ccccc2c1C(=O)N[C@@H]1C(=O)N2[C@@H]1SC(C)(C)[C@@H]2C(=O)O` [nafcillin, reference compound]: the “MIC increase during serial passages” value in the data set on S. aureus USA300 LAC [13] is “over 30 fold”.
Turning to `CO[C@H]1/C=C/O[C@@]2(C)Oc3c(C)c(O)c4c(O)c(cc(O)c4c3C2=O)NC(=O)/C(C)=C\C=C\[C@H](C)[C@H](O)[C@@H](C)[C@@H](O)[C@@H](C)[C@H](OC(C)=O)[C@@H]1C` [rifamycin, reference compound], the “membrane permeation (propidium iodide fluorescence)” value in the data set with S. aureus USA300 LAC [10] is on record as “unable to achieve the same effect”.
